Results published in ChEMBL document CHEMBL5230178, “6-Bromoindirubin-3'-oxime derivatives are highly active colistin adjuvants against Klebsiella pneumoniae” (RSC Med Chem, 2023).
Activity calls are given as the source filed them. No cut-off for these calls is given here.

Assays:
[1] = tested on: Acinetobacter baumannii; assay: Antimicrobial activity against colistin resistant Acinetobacter baumannii 3941 assessed as inhibition of microbial growth incubated for 16 hrs by broth microdilution method; assay type: functional, organism-based
Summary of the method: (§1)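 Bacteria grown 6 h in cation-adjusted Mueller Hinton broth (CAMHB), subcultured to 5×10^5 CFU/mL. Compound added from DMSO stock and serially two-fold diluted in the culture. Incubated stationary at 37 °C for 16 h. MIC taken as the lowest concentration giving 90% growth inhibition versus untreated wells. Duplicate, repeated at least twice.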

[2] = tested on: Klebsiella pneumoniae; assay: Antibacterial activity against colistin resistant Klebsiella pneumoniae C3 assessed as inhibition of bacterial growth incubated for 16 hrs by broth microdilution method; assay type: functional, organism-based; summary of the method: as §1
[3] = tested on: Klebsiella pneumoniae; assay: Antibacterial activity against colistin resistant Klebsiella pneumoniae I2 assessed as inhibition of bacterial growth incubated for 16 hrs by broth microdilution method; assay type: functional, organism-based; summary of the method: as §1
[4] = tested on: Escherichia coli; assay: Antimicrobial activity against colistin resistant Escherichia coli 25922 harbouring mcr-1 gene assessed as inhibition of microbial growth incubated for 16 hrs by broth microdilution method; assay type: functional, organism-based; summary of the method: as §1
[5] = tested on: Klebsiella pneumoniae; assay: Antibacterial activity against colistin resistant Klebsiella pneumoniae F9 assessed as inhibition of bacterial growth incubated for 16 hrs by broth microdilution method; assay type: functional, organism-based; summary of the method: as §1
[6] = tested on: Klebsiella pneumoniae; assay: Antibacterial activity against colistin resistant Klebsiella pneumoniae F2210291 harbouring mcr-1 gene assessed as inhibition of bacterial growth incubated for 16 hrs by broth microdilution method; assay type: functional, organism-based; summary of the method: as §1
[7] = tested on: Klebsiella pneumoniae; assay: Antibacterial activity against Klebsiella pneumoniae B9 assessed as inhibition of bacterial growth incubated for 16 hrs by broth microdilution method; assay type: functional
Summary of the method: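 Broth microdilution in CAMHB. Six-hour culture diluted to 5×10^5 CFU/mL, compound added from DMSO stock, two-fold serial dilution. MIC is the lowest concentration giving 90% growth inhibition versus untreated wells. Run in duplicate, repeated at least twice.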

[8] = tested on: Pseudomonas aeruginosa; assay: Antimicrobial activity against colistin resistant Pseudomonas aeruginosa TRPA 162 assessed as inhibition of microbial growth incubated for 16 hrs by broth microdilution method; assay type: functional, organism-based; summary of the method: as §1
[9] = tested on: Klebsiella pneumoniae; assay: Potentiation of colistin-induced antibacterial activity against colistin resistant Klebsiella pneumoniae B9 assessed as colistin MIC at 5 uM incubated for 16 hrs by broth microdilution method; assay type: functional
Summary of the method: (§2)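 Bacteria grown 6 h in CAMHB, diluted to 5×10^5 CFU/mL. Fixed adjuvant concentration added from DMSO stock; an undosed aliquot gives the colistin MIC alone. Colistin serially two-fold diluted in the compound-dosed suspension. MIC taken at 90% growth inhibition versus untreated wells. Fold change is colistin MIC alone over MIC with adjuvant. Duplicate, repeated at least twice.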

[10] = tested on: Klebsiella pneumoniae; assay: Potentiation of colistin-induced antibacterial activity against colistin resistant Klebsiella pneumoniae F9 assessed as colistin MIC at 5 uM incubated for 16 hrs by broth microdilution method; assay type: functional; summary of the method: as §2
[11] = tested on: Acinetobacter baumannii; assay: Potentiation of colistin-induced antimicrobial activity against colistin resistant Acinetobacter baumannii 3941 assessed as assessed as colistin MIC at 5 uM incubated for 16 hrs by broth microdilution method; assay type: functional; summary of the method: as §2
[12] = tested on: Klebsiella pneumoniae; assay: Potentiation of colistin-induced antibacterial activity against colistin-resistant Klebsiella pneumoniae B9 assessed as colistin MIC at 1 uM incubated for 16 hrs by broth microdilution method; assay type: functional; summary of the method: as §2
[13] = tested on: Klebsiella pneumoniae; assay: Potentiation of colistin-induced antibacterial activity against colistin-resistant Klebsiella pneumoniae B9 assessed as fold change in colistin MIC at 5 uM incubated for 16 hrs by broth microdilution method; assay type: functional; summary of the method: as §2
[14] = tested on: Klebsiella pneumoniae; assay: Potentiation of colistin-induced antibacterial activity against colistin resistant Klebsiella pneumoniae F2210291 harbouring mcr-1 gene assessed as colistin MIC at 5 uM incubated for 16 hrs by broth microdilution method; assay type: functional; summary of the method: as §2
[15] = tested on: Klebsiella pneumoniae; assay: Potentiation of colistin-induced antibacterial activity against colistin resistant Klebsiella pneumoniae I2 assessed as colistin MIC at 5 uM incubated for 16 hrs by broth microdilution method; assay type: functional; summary of the method: as §2
[16] = tested on: Klebsiella pneumoniae; assay: Potentiation of colistin-induced antibacterial activity against colistin-resistant Klebsiella pneumoniae B9 assessed as fold change in colistin MIC at 3 uM incubated for 16 hrs by broth microdilution method; assay type: functional; summary of the method: as §2
[17] = tested on: Pseudomonas aeruginosa; assay: Potentiation of colistin-induced antimicrobial activity against colistin-resistant Pseudomonas aeruginosa TRPA 162 assessed as colistin MIC at 5 uM incubated for 16 hrs by broth microdilution method; assay type: functional; summary of the method: as §2
[18] = tested on: Klebsiella pneumoniae; assay: Potentiation of colistin-induced antibacterial activity against colistin-resistant Klebsiella pneumoniae B9 assessed as colistin MIC at 3 uM incubated for 16 hrs by broth microdilution method; assay type: functional; summary of the method: as §2
[19] = tested on: Klebsiella pneumoniae; assay: Potentiation of colistin-induced antibacterial activity against colistin resistant Klebsiella pneumoniae C3 assessed as colistin MIC at 5 uM incubated for 16 hrs by broth microdilution method; assay type: functional; summary of the method: as §2
[20] = tested on: Escherichia coli; assay: Potentiation of colistin-induced antimicrobial activity against colistin resistant Escherichia coli 25922 harbouring mcr-1 gene assessed as colistin MIC at 5 uM incubated for 16 hrs by broth microdilution method; assay type: functional; summary of the method: as §2

Row | Molecule | MIC [7] | MIC [9] [µg/mL] | fold change (FC) [13] | also measured
1 | COLISTIN | 512 µg/mL |  |  | MIC [1]: 1020 µg/mL; MIC [2]: 128 µg/mL; MIC [3]: 512 µg/mL; MIC [4]: 16 µg/mL; MIC [5]: 256 µg/mL; MIC [6]: 16 µg/mL; MIC [8]: 1020 µg/mL
2 | O=C1Nc2ccccc2/C1=C1/Nc2c(Cl)cccc2/C1=N\O | > 200 µM | > 16 |  | 
3 | O=C1Nc2cc(Br)ccc2/C1=C1/Nc2ccccc2/C1=N\O [6BIO] | > 200 µM | 1 | 512 | MIC [10]: 4 µg/mL; MIC [11]: > 16 µg/mL; MIC [12]: > 64 µg/mL; Activity [1]: inactive; MIC [14]: 2 µg/mL; MIC [15]: 8 µg/mL; fold change (FC) [16]: 16; MIC [17]: > 16 µg/mL; MIC [18]: 32 µg/mL; Activity [4]: inactive; MIC [19]: 4 µg/mL; MIC [20]: 2 µg/mL; Activity [8]: inactive
4 | O=C1Nc2cc(Br)ccc2/C1=C1/Nc2ccc(Cl)cc2/C1=N\O | > 200 µM | 2 | 256 | MIC [12]: > 64 µg/mL; fold change (FC) [16]: 32; MIC [18]: 16 µg/mL
5 | O=C1Nc2ccc(Br)cc2/C1=C1/Nc2ccccc2/C1=N\O [INDIRUBIN 2] | > 200 µM | > 16 |  | 
6 | O=C1Nc2cc(Br)ccc2/C1=C1/Nc2c(Cl)cc(Cl)cc2/C1=N\O | > 200 µM | > 16 |  | 
7 | O=C1Nc2cc(Br)ccc2/C1=C1/Nc2c(cccc2C(F)(F)F)/C1=N\O | > 200 µM | 2 | 256 | MIC [12]: 64 µg/mL; fold change (FC) [16]: 128; MIC [18]: 4 µg/mL
8 | O=C1Nc2cc(Br)ccc2/C1=C1/Nc2cc(Cl)c(Cl)cc2/C1=N\O | > 200 µM | > 16 |  | 
9 | O=C1Nc2cc(Cl)ccc2/C1=C1/Nc2ccccc2/C1=N\O | > 200 µM | 4 | 128 | 
10 | O=C1Nc2c(Br)cccc2/C1=C1/Nc2ccccc2/C1=N\O | > 200 µM | > 16 |  | 
11 | O=C1Nc2cc(Br)ccc2/C1=C1/Nc2ccc(-c3ccccc3)cc2/C1=N\O | > 200 µM | > 16 |  | 
12 | O=C1Nc2cc(Br)ccc2/C1=C1/Nc2cc(Br)ccc2/C1=N\O | > 200 µM | 8 | 64 | 
13 | O=C1Nc2cc(Br)ccc2/C1=C1/Nc2ccc(F)cc2/C1=N\O | > 200 µM | 2 | 256 | MIC [12]: > 64 µg/mL; fold change (FC) [16]: 16; MIC [18]: 32 µg/mL
14 | O=C1Nc2cc(Br)ccc2/C1=C1/Nc2ccc(C(F)(F)F)cc2/C1=N\O | > 200 µM | 8 | 64 | 
15 | O=C1Nc2cc(Br)ccc2/C1=C1/Nc2c(cccc2-c2ccccc2)/C1=N\O | > 200 µM | > 16 |  | 
